Screening results: PubChem BioAssay, several laboratories
TNF necrop inh – inhibitors of TNF-alpha induced necroptosis in Jurkat FADD-/- cells; Jurkat FADD-/- TNF necroptosis rescue, ATP luminescence, 24 h; 0 = TNF only, 100 = no-TNF cells; actives 0.068% (n = 220,000); activation (protection from cell death), % at 10 µM; AID 463075;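 active means activation, meaning protection from cell death, of at least 50% relative to plate controls; inactive means activation below 50%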;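 further: necroptosis triggered by 40 ng/mL TNF-alpha added together with compound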
sdo1 growth – restores growth of sdo1-depleted yeast; S. cerevisiae sdo1-depleted JHY4D growth rescue, OD600 30 h; active compounds read high; pdr5 snq2 efflux-pump mutant strain; z-score at 10 µM; actives 0.21% (n = 140,000);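 active means z-score above 3 at both the 24 hr and the 30 hr optical density reads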;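 further: z-score against mean and SD of all compound wells on the same plate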
L929 necroptosis – blocks zVAD induced death of L929 cells; L929 zVAD necroptosis rescue, ATP luminescence, 24 h; with zVAD 60 µM; viability rescue, % at 10 µM; actives 0.38% (n = 220,000);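 active means activation, scaled between plate controls, above about 75%, limit read from the data; inactive means activation under that limit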;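 further: 0% = zVAD with DMSO and 100% = DMSO alone without zVAD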
Rad51 HR inh – blocks human Rad51 in homologous recombination. Q06609. hRad51 DNA strand exchange, fluorescence dequenching. inhibition, % at 10 µM. actives 0.085% (n = 200,000). AID 1385;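 active means inhibition above 40% at the single screening dose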;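 further: 0% = DMSO control wells and 100% = blanks with heterologous ssDNA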
Target sequence (Q06609 whole entry, looked up): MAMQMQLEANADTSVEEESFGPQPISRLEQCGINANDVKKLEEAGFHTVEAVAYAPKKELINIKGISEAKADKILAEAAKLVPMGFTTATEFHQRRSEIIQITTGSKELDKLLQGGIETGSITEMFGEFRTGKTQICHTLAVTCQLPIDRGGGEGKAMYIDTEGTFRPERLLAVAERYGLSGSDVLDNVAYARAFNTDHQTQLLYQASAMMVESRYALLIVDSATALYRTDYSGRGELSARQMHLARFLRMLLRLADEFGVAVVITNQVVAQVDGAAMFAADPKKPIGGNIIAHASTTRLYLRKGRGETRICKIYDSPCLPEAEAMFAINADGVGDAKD
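Read-out basis: percent inhibition relative to plate controls and blanks / Assay system: human Rad51 nucleoprotein filaments preassembled on unlabelled ssDNA / Timing: filaments 15 min 37 °C, then compound 30 min / Control set: per-plate controls and blanks / Technique: fluorescence dequenching at 485/520 nm / Compound: 10 µM final, single point / Also added: Fluorescein- and BHQ1-tagged 47-mer duplex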
zVAD necrop conf – confirmed blocker of zVAD induced death in L929 cells. shares compounds with L929 necroptosis. actives 16% (n = 760). activation (protection from necroptosis), % at 10 µM. L929 zVAD-induced necroptosis rescue, ATP luminescence, 24 h;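 active means mean protection from necroptosis of at least 50% over duplicate tests; inactive means mean protection below 50%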;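 further: 0% = cells with zVAD alone and 100% = vehicle cells without zVAD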
Starred values were filed as active, the others as inactive; x = no result given. Hits are enriched below; roughly 0.64% of the tested compounds scored in any of these assays.

SMILES	TNF necrop inh	sdo1 growth	L929 necroptosis	Rad51 HR inh	zVAD necrop conf
COc1cc(C)c(NC(=S)NCCCN2CCOCC2)cc1OC	-2	x	1	5	x
CC(C)(C)[C@H]1C=C(C(=O)NC2CC2)O[C@@H](OCCCCO)C1	-1	x	0	9	x
CC(=O)c1ccc(NC(=O)c2noc3c2CCCCC3)cc1	-1	-0.46	0	x	x
C(=N\Nc1ncnc2sc3c(c12)CCC3)/c1ccncc1	17	-0.98	79*	7	43
Cc1cccnc1NC(=O)Nc1ccc(F)cc1	-1	0.33	82*	4	3
O=C(Nc1ccc2nc(-c3ccccc3)[nH]c2c1)c1ccco1	0	1.1	15	-4	x
CCC12CSc3nc(Cl)ccc3N1C(=O)C(=O)N2C (stereo not drawn)	-1	x	0	4	x
CCCC(=O)Nc1nc2ccc3nc(C)sc3c2s1	5	-1.5	91*	-6	0
O=C1NC(=Nc2ccccc2)SC1Cc1ccccc1 (stereo not drawn)	9	x	4	4	x
COc1cccc(NC(=O)NC(C)C2CC3CCC2C3)c1 (stereo not drawn)	1	x	75*	-1	30
CSC(=S)N/N=C/c1ccccc1	0	x	0	-1	x
Cc1nc2cc3nc(C(F)(F)F)[nH]c3cc2[nH]1	2	1.8	1	-1	x
COc1cc(NC(=S)Nc2ccccn2)c(OC)cc1Cl	1	x	79*	4	7
O=c1[nH]c2c(s1)C(c1ccco1)C1C3CCC(C3)C1S2 (stereo not drawn)	-1	-1.6	-1	-12	x
Nc1ccc(CC2SC(=O)NC2=O)cc1 (stereo not drawn)	1	1.1	1	8	x
Cc1cc(NC(=O)c2ccccc2)c(Cl)cc1N	-8	x	0	-4	x
C(=N\Nc1nc2ccccc2[nH]1)/c1ccc2c(c1)OCCO2	3	x	82*	-15	7
O=C(CN1CCN(c2ccccn2)CC1)Nc1cc(C(F)(F)F)ccc1Cl	-4	-1.1	0	x	x
Cc1[nH]c2ccccc2c1/C=N/Nc1ccccn1	35	x	79*	-5	85*
COc1ccc(/C=C(\NC(=O)c2ccccc2)C(=O)OC[C@@H]2CCC[N+]3(C)CCCCC23)cc1OC (stereo partly drawn)	0	x	1	-23	x
CCC(=O)Oc1ccc(-c2cnc3ccccc3n2)cc1	-3	-0.6	89*	0	39
Cc1ccc(S(=O)(=O)CC(CN2CCCCC2)N2CCCCC2)cc1 (stereo not drawn)	10	x	81*	-33	22
CCC(SC1=NCCS1)C(=O)Nc1nnc(-c2ccccc2OC)s1 (stereo not drawn)	3	-0.89	83*	-5	1
Cc1cc(NS(=O)(=O)c2ccc(N)cc2)no1	2	-0.09	70	0	x
Nc1nnnn1/N=C/C(Br)=C/c1ccccc1	-17	-1.5	116*	1	102*
SMILES	TNF necrop inh	sdo1 growth	L929 necroptosis	Rad51 HR inh	zVAD necrop conf
COc1cc(OC)c(C2=NOC(C(=O)N3CCN(C(=O)c4ccco4)CC3)C2)cc1Cl (stereo not drawn)	1	x	83*	7	1
Cc1ccc2nc3ccc(N4CCCCCCC4)nn3c(=O)c2c1	5	-0.83	87*	4	0
CCn1cc(CN2CCCC(C(=O)c3ccc(-c4ccccc4)cc3)C2)cn1 (stereo not drawn)	0	x	-1	x	x
CCOc1ccc(-c2nc(CSCC(=O)NC3CCCc4ccccc43)c(C)o2)cc1 (stereo not drawn)	-1	-0.52	0	7	x
CCOC(=O)c1ccc(NC(=O)c2cccc(C)c2[N+](=O)[O-])cc1	5	x	33	-93	x
N#CC(C#N)=C1C(=O)N(CCN2CCOCC2)c2ccccc21	-8	x	86*	0	1
Cc1cc(C(=O)N/N=C/c2ccc(-c3ccccc3Cl)o2)n[nH]1	30	-1.1	84*	4	38
CCN(CC)CCCNC(=O)c1cc(Sc2nnc(C)s2)nc2ccccc12	7	-0.72	79*	6	10
Oc1ccc(-c2[nH]ncc2-c2cnn(-c3ccccc3)c2)c(O)c1	-3	x	79*	-4	2
O=C1c2ccccc2C(O)N1CCN1CCOCC1 (stereo not drawn)	1	0.91	0	-3	x
c1ccc(-n2cnc3cc(NCc4ccncc4)ccc32)cc1	1	0.61	83*	-1	58*
O=C(Nc1ccc(N2CCN(C(=O)c3ccco3)CC2)cc1)C(c1ccccc1)c1ccccc1	2	-0.74	76*	-3	21
CC(=O)Nc1cccc(/C(C)=N/Nc2nc3ccccc3s2)c1	13	x	78*	-2	11
CC(=O)N(C)C(c1ccc(N(C)C)cc1)c1nnnn1-c1c(C)cccc1C (stereo not drawn)	1	-0.5	-1	1	x
